Measured values reported in ChEMBL document CHEMBL1926506, “Benzenediol-berberine hybrids: multifunctional agents for Alzheimer's disease” (Bioorg Med Chem, 2011).
Calls of active or inactive are those of the source. No cut-off for these calls is given here.

Columns and labels:
[1] = molecular target: T1, Butyrylcholinesterase (Equus caballus, UniProt Q9N1N9); test: Inhibition of equine serum BuChE using butyrylthiocholine chloride as substrate preincubated for 15 mins by Ellman's method
[2] = Inhibition of self-mediated amyloid beta (1 to 42) aggregation at 20 uM after 48 hrs by thioflavin T fluorescence assay
Procedure, shortened: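 HFIP-pretreated Abeta1-42 resolubilized in 50 mM phosphate buffer pH 7.4, then incubated at 37 °C for 48 h (final peptide 50 µM) with or without compound at 20 µM. Samples diluted into 50 mM glycine-NaOH pH 8.0 containing thioflavin T. Fluorescence scanned 300 s (ex 450, em 485 nm). Plateau values averaged after subtracting thioflavin T background.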

[3] = Antioxidant activity assessed as trolox equivalent of […]-induced radical scavenging activity at 0.5 to 10 uM measured every 60 sec for 4 hrs by ORAC fluorescence assay relative to trolox; format: functional
Procedure, shortened: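 ORAC-FL in 75 mM phosphate buffer pH 7.4. Sample and fluorescein (300 nM final) preincubated 10 min at 37 °C, then AAPH added (12 mM final). Fluorescence read every 60 s for 4 h (ex 485, em 535 nm). Trolox standard 1–10 µM final; samples 0.5–10 µM. Blank without antioxidant run each assay, curves normalized to it. Fourfold mixtures, at least four independent runs. Expressed as µM Trolox equivalent per µM compound.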

[4] = molecular target: Acetylcholinesterase (Electrophorus electricus, UniProt O42275); test: Inhibition of electric eel AChE using […] as substrate preincubated for 15 mins by Ellman's method
[5] = molecular target: T1, Butyrylcholinesterase; test: Inhibition of equine serum BuChE using […] as substrate preincubated for 15 mins by Ellman's method
[6] = Selectivity ratio of IC50 for equine serum BuChE to IC50 for electric eel AChE
Procedure, shortened: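 Ellman assay in 0.1 M KH₂PO₄/K₂HPO₄ buffer, pH 8.0, with electric eel AChE or equine serum BuChE (2.0 units/ml solutions) and DTNB. Compounds dissolved in DMSO, diluted in buffer, and preincubated with enzyme for 15 min at 37 °C before substrate was added. A412 was read at 1 min intervals at 37 °C. Ratio calculated as IC50(BuChE)/IC50(AChE).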

[7] = molecular target: Acetylcholinesterase (Electrophorus electricus) (UniProt O42275); test: Mixed type inhibition of electric eel AChE using acetylcholine chloride as substrate by Lineweaver-Burk reciprocal plot analysis
Procedure, shortened: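 Enzyme in 0.1 M potassium phosphate pH 8.0 with DTNB. Compound preincubated with enzyme at 37 °C for 15 min, then acetylcholine substrate added. Absorbance read at 412 nm. Reciprocal plots of 1/V versus 1/[S]. Slopes replotted against inhibitor concentration by weighted analysis. Ki taken as the replot intercept divided by the replot slope.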

Acetylcholinesterase, sequence (O42275 whole entry): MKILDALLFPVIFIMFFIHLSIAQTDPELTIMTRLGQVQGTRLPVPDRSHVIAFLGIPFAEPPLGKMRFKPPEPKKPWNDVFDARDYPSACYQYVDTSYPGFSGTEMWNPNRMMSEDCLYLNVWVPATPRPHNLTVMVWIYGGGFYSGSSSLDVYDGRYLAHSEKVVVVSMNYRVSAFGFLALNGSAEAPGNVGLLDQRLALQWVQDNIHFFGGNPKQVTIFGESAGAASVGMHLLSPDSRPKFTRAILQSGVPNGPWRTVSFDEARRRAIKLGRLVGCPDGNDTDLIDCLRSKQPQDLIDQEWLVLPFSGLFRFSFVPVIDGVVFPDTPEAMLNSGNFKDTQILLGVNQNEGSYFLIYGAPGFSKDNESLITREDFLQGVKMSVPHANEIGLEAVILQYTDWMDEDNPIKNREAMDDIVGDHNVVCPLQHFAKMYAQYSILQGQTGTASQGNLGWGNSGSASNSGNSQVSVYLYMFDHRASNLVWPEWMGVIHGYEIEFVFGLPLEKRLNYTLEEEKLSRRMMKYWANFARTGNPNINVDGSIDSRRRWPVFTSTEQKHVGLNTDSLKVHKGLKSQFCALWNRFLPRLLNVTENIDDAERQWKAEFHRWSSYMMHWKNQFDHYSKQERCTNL
T1 sequence (Q9N1N9 whole entry): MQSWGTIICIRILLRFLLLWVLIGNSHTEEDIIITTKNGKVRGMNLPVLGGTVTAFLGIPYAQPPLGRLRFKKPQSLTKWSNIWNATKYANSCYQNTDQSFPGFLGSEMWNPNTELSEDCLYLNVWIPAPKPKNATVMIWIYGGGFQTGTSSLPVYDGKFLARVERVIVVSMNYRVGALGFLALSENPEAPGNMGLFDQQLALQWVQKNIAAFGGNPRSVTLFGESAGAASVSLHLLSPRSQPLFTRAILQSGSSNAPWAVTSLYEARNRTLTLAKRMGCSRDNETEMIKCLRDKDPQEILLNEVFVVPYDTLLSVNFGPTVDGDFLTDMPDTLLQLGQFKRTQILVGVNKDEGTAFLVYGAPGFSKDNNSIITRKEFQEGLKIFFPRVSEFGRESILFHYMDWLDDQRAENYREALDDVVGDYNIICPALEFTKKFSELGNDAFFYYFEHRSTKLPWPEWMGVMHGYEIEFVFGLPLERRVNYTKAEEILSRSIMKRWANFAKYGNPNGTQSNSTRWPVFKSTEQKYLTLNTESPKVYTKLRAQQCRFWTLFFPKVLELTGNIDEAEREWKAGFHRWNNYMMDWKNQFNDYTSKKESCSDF
Acetylcholinesterase (Electrophorus electricus), sequence (O42275 24-633 limits assumed): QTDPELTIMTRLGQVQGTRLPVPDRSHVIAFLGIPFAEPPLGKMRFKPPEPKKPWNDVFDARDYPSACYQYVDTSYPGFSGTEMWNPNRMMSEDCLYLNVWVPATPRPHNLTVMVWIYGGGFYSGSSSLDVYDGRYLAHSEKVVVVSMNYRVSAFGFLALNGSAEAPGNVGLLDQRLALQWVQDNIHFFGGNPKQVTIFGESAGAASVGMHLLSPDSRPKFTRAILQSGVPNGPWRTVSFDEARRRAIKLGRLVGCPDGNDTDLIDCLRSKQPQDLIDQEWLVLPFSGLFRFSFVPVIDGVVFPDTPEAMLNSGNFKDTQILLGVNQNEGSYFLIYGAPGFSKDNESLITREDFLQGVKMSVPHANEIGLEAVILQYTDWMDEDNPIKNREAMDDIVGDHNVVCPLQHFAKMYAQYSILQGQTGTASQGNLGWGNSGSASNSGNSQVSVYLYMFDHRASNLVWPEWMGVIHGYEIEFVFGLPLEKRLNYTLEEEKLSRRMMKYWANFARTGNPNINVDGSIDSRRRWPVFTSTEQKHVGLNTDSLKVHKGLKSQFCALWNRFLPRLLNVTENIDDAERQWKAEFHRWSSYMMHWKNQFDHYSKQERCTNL

SMILES	IC50 [1] [nM]	inhibition [2] [%]	Ratio [3]	IC50 [4] [nM]	IC50 [5] [nM]	Ratio IC50 [6]	inhibition [7]
COc1ccc2cc3[n+](cc2c1OCCCOc1ccc(O)cc1)CCc1cc2c(cc1-3)OCO2	2060	92	9.54	460	1660	4.48	
COc1ccc2cc3[n+](cc2c1OCCC(=O)NCCc1c[nH]c2ccc(C)cc12)CCc1cc2c(cc1-3)OCO2	1960	75.8	3.11	1420	1790	1.39	
COc1ccc2cc3[n+](cc2c1OCCCOc1cccc(O)c1)CCc1cc2c(cc1-3)OCO2	1130	85.9	5.31	628	898	1.8	
COc1ccc2[nH]cc(CCNC(=O)CCOc3c(OC)ccc4cc5[n+](cc34)CCc3cc4c(cc3-5)OCO4)c2c1	2720	79.5	3.61	1440	2490	1.88	
COc1ccc2cc3[n+](cc2c1OC)CCc1cc2c(cc1-3)OCO2		36.3					
COc1cc(/C=C/C(=O)OCCCOc2c(OC)ccc3cc4[n+](cc23)CCc2cc3c(cc2-4)OCO3)ccc1O	2400	75.8	3.43	3210	2250	0.75	
COc1ccc2cc3[n+](cc2c1OCCCCOc1cccc(O)c1)CCc1cc2c(cc1-3)OCO2	2400	72.8	5.3	547	1920	4.39	
COc1ccc2cc3[n+](cc2c1OCCCCOc1ccccc1)CCc1cc2c(cc1-3)OCO2		57.4					
COc1ccc2cc3[n+](cc2c1OCCCCOc1ccccc1O)CCc1cc2c(cc1-3)OCO2	2090	84.5	3.54	123	1740	17	Active
COc1ccc2cc3[n+](cc2c1OCCCCOc1ccc(O)cc1)CCc1cc2c(cc1-3)OCO2	1040	86.6	6.45	304	950	3.42	
COc1ccc2[nH]cc(CCNC(C)=O)c2c1			2.3				
COc1ccc2cc3[n+](cc2c1OCCCOc1ccccc1O)CCc1cc2c(cc1-3)OCO2	1740	83.5	3.41	490	1300	3.55	
COc1cc(/C=C/C(=O)O)ccc1O [FERULATE]		6.1	3.13	> 100000			
COc1ccc2cc3[n+](cc2c1OCCC(=O)NCCc1c[nH]c2ccccc12)CCc1cc2c(cc1-3)OCO2	1640	82.8	3.78	1110	1460		
